According to ChEMBL document CHEMBL1143286, “Discovery of pentacyclic compounds as potent inhibitors of hepatitis C virus NS5B RNA polymerase” (Bioorg Med Chem Lett, 2009):

Tests used:
[1] = Inhibition of HCV BK NS5B polymerase deltaC21 mutant; assay type: single protein, NS5B polymerase (HCV isolate BK)
Outline: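 Purified NS5B enzyme (BK strain, C-terminal 21-residue truncation) assayed for polymerase activity on heterogeneous template RNA, following a modified version of a previously published procedure.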

Hepatitis C virus [2] = experiment: Antiviral activity against HCV assessed as inhibition of viral subgenomic RNA replication in human HuH7 cells by replicon assay in presence of 10% fetal calf serum; assay type: functional, organism-based, Hepacivirus hominis; settings: Huh-7
Hepatitis C virus [3] = experiment: Antiviral activity against HCV assessed as inhibition of viral subgenomic RNA replication in human HuH7 cells by replicon assay in presence of 50% normal human serum; assay type: functional, organism-based, Hepacivirus hominis, Huh-7
Hepatitis C virus [4] = experiment: Ratio of EC50 for HCV RNA replication in human HuH7 cells in presence of 50% normal human serum to EC50 for HCV RNA replication in human HuH7 cells in presence of 10% fetal calf serum; assay type: functional, Hepacivirus hominis, Huh-7
Plasma = experiment: Protein binding in human plasma; assay type: ADME, cell-free

SMILES	IC50 [1]	EC50 (Hepatitis C virus [2])	EC50 (Hepatitis C virus [3]; Hepatitis C virus, Huh-7)	Ratio EC50 (Hepatitis C virus [4])	Activity (Plasma)	EC50 (Hepatitis C virus [3]; huh-7)
CN(C)C(=O)Cn1c(-c2ccccc2)c(C2CCCCC2)c2ccc(C(=O)O)cc21	430 nM	1540 nM	9850 nM			
CN(C)CCN1CCn2c(c(C3CCCCC3)c3ccc(C(=O)O)cc32)-c2ccccc21	28 nM	130 nM	360 nM			
CN1CC[C@@H]2c3ccccc3-c3c(C4CCCCC4)c4ccc(C(=O)O)cc4n3C[C@@H]21	20 nM	1200 nM	3800 nM	3		
CN(C)CC(=O)N1CC[C@H]2Cn3c(c(C4CCCCC4)c4ccc(C(=O)O)cc43)-c3ccccc3[C@@H]21	31 nM	170 nM	210 nM			
COc1ccc2c(c1)[C@H]1[C@@H](CCN1C(=O)CN(C)C)Cn1c-2c(C2CCCCC2)c2ccc(C(=O)O)cc21	23 nM	32 nM	110 nM			
O=C(O)c1ccc2c(C3CCCCC3)c3n(c2c1)C[C@@H]1CCN(CCN2CCCCC2)[C@H]1c1ccccc1-3	11 nM	40 nM	220 nM		92%	
CN(C)CCN1CCn2c(c(C3CCCCC3)c3ccc(C(=O)O)cc32)-c2ccccc2C1	27 nM	140 nM	850 nM			
COc1ccc2c(c1)[C@@H]1[C@@H](CCN1CCN(C)C)Cn1c-2c(C2CCCCC2)c2ccc(C(=O)O)cc21	21 nM	150 nM	270 nM			
CN(C)CCN1CC[C@H]2Cn3c(c(C4CCCCC4)c4ccc(C(=O)O)cc43)-c3ccccc3[C@@H]21	20 nM	32 nM	98 nM		91.5%	
O=C(O)c1ccc2c(C3CCCCC3)c3n(c2c1)C[C@@H]1CCN(CCCN2CCCCC2)[C@@H]1c1ccccc1-3	11 nM	53 nM	110 nM			
COc1ccc2c(c1)[C@H]1[C@@H](CCN1C(=O)OCCN(C)C)Cn1c-2c(C2CCCCC2)c2ccc(C(=O)O)cc21	21 nM	180 nM	225 nM			
CN1CC[C@H]2Cn3c(c(C4CCCCC4)c4ccc(C(=O)O)cc43)-c3ccccc3[C@H]21	140 nM	770 nM	2540 nM	3		
CN1CC[C@H]2Cn3c(c(C4CCCCC4)c4ccc(C(=O)O)cc43)-c3ccccc3[C@@H]21	40 nM	830 nM	700 nM	1		
CN(C)[C@H]1C[C@H]2Cn3c(c(C4CCCCC4)c4ccc(C(=O)O)cc43)-c3ccccc3[C@H]2C1	30 nM	130 nM	890 nM	7		
CN(C)CCNC(=O)N1CC[C@H]2Cn3c(c(C4CCCCC4)c4ccc(C(=O)O)cc43)-c3ccccc3[C@@H]21	24 nM	630 nM	480 nM			
CN(C)C(=O)CN1CC[C@H]2Cn3c(c(C4CCCCC4)c4ccc(C(=O)O)cc43)-c3ccccc3[C@@H]21	17 nM	78 nM	96 nM			
COc1ccc2c(c1)[C@@H]1[C@H](CCN1CCN(C)C)Cn1c-2c(C2CCCCC2)c2ccc(C(=O)O)cc21	312 nM	> 1000 nM	> 1000 nM			
CN(C)CCCN1CC[C@H]2Cn3c(c(C4CCCCC4)c4ccc(C(=O)O)cc43)-c3ccccc3[C@@H]21	24 nM	58 nM	80 nM			
CN(C)CCN1CC[C@H]2Cn3c(c(C4CCCCC4)c4ccc(C(=O)O)cc43)-c3ccccc3[C@H]21	30 nM	260 nM	620 nM			
COc1ccc2c(c1)[C@H]1[C@@H](CCN1CCN(C)C)Cn1c-2c(C2CCCCC2)c2ccc(C(=O)O)cc21 (stereo in doubt; 8b)	8 nM	25 nM	63 nM	2.5		
COc1ccc2c(c1)[C@H]1[C@@H](CCN1CCN(C)C)Cn1c-2c(C2CCCCC2)c2ccc(C(=O)O)cc21 (stereo in doubt; 11)	4 nM					49 nM
